Test results taken from ChEMBL document CHEMBL1151777, “Quantitating the concentration of Py-Im polyamide-fluorescein conjugates in live cells” (Bioorg Med Chem Lett, 2008).
Calls of active or inactive are those of the source. The calls are words filed in the database; no cut-off is given here.

How the values were obtained:
[1] = Binding affinity to DNA 5'WTWCGW3' sequence
Outline: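 Labeled DNA equilibrated with polyamide 14-16 h at 22°C in 10 mM Tris-HCl, 10 mM KCl, 10 mM MgCl2, 5 mM CaCl2, pH 7.0, then cleaved with DNase I. Binding isotherms built from normalized theta values.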

[2] = test system: HeLa; assay: Induction of nuclear localization in human HeLa cells at 2 uM after 12 to 14 hrs by confocal laser scanning microscopy; type: functional, cell-based
Outline: (§1)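 Live cells were incubated 12-14 h at 37°C, 5% CO2 with 2 µM polyamide and imaged directly by confocal microscopy with fluorescein filters. Nuclear staining was scored qualitatively against medium fluorescence; a positive score means nuclear signal exceeds that of the medium.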

[3] = test system: U-251; assay: Induction of nuclear localization in human U251 cells at 2 uM after 12 to 14 hrs by confocal laser scanning microscopy; type: functional, cell-based; outline: as §1
[4] = test system: HeLa; assay: Inhibition of VEGF expression in human HeLa cells by quantitative RT-PCR; type: functional, cell-based
[5] = test system: DNA; assay: Binding affinity to calf thymus DNA at 2 uM assessed as fluorescence enhancement by steady-state fluorimetry relative to control; type: nucleic-acid assay; details: Bos taurus
Outline: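 Sonicated calf thymus DNA serially diluted in supplemented medium (0 to 1000 μM bp), polyamide at 2 μM final. Excitation 490 nm, emission scanned 500-650 nm, 2 nm slits, room temperature. Enhancement taken as the DNA-bound fluorescence relative to the DNA-free emission.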

[6] = Drug uptake in nucleus of human HeLa cells at 2 uM after 12 to 14 hrs by confocal microscopy in presence of calf thymus DNA; type: ADME, cell-based
Outline: (§2)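 Cells grown 24 h in glass-bottom dishes, then given 2 µM polyamide in fresh medium for 12-14 h at 37°C, 5% CO2, and imaged live with a 40× oil objective using fluorescein filters. Calibration standards were polyamide serial dilutions in medium with 500 μM bp sonicated calf thymus DNA. Nuclear concentration was interpolated from the linear calibration curve. At least three images per condition, at least ten cells per image; cell cycles unsynchronized.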

[7] = Drug uptake in nucleus of human U251 cells at 2 uM after 12 to 14 hrs by confocal microscopy in presence of calf thymus DNA; type: ADME, cell-based; details: u-251, 2 µM; outline: as §2
[8] = test system: HeLa; assay: Cytotoxicity against human HeLa cells assessed as cell viability by trypan blue assay; type: functional
Outline: (§3)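 Following 12-14 h polyamide exposure (0, 0.4, 2 or 10 μM final) at 37°C, 5% CO2, cells were trypsinized, pelleted and resuspended in HBSS (no Mg2+/Ca2+, 2.5 mg/mL BSA, 10 mM HEPES, pH 7.0-7.2). Viability was checked by trypan blue staining before flow cytometry.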

[9] = test system: U-251; assay: Cytotoxicity against human U251 cells assessed as cell viability by trypan blue assay; type: functional; outline: as §3
[10] = test system: HeLa; assay: Drug level in human HeLa cells at 2 uM after 12 to 14 hrs flow cytometry; type: ADME, cell-based
Outline: (§4)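 Cells at 1.33×10^5 cells/mL grown 24 h, medium replaced, polyamide added at 0, 0.4, 2 or 10 μM final, 12-14 h at 37°C, 5% CO2. Washed, resuspended in HBSS at 5×10^5 cells/mL. 10,000 cells per sample read in the fluorescein channel. Fluorophores per cell interpolated from a linear curve of the five highest Rainbow bead peaks, then divided by a modeled nuclear volume of 1×10^-12 L (cylinder, radius 10 µm, height 5 µm).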

[11] = test system: HeLa; assay: Drug level in human HeLa cells at 10 uM after 12 to 14 hrs flow cytometry; type: ADME, cell-based; outline: as §4
[12] = test system: HeLa; assay: Drug level in human HeLa cells at 0.4 uM after 12 to 14 hrs flow cytometry; type: ADME, cell-based; outline: as §4
[13] = test system: U-251; assay: Drug level in human U251 cells at 0.4 uM after 12 to 14 hrs flow cytometry; type: ADME, cell-based; details: u-251, 0.4 µM; outline: as §4
[14] = test system: U-251; assay: Drug level in human U251 cells at 2 uM after 12 to 14 hrs flow cytometry; type: ADME, cell-based; details: u-251, 2 µM; outline: as §4
[15] = test system: U-251; assay: Drug level in human U251 cells at 10 uM after 12 to 14 hrs flow cytometry; type: ADME, cell-based; details: u-251, 10 µM; outline: as §4

Q: For `Cn1cc(NC(=O)c2cc(NC(=O)c3nc(NC(=O)c4cc(NC(=O)[C@H](N)CCNC(=O)c5nc(NC(=O)c6cc(NC(=O)c7cc(NC(=O)c8sccc8Cl)cn7C)cn6C)cn5C)cn4C)cn3C)cn2C)cc1C(=O)NCCC(=O)NCCCNC(=S)Nc1ccc(-c2c3ccc(=O)cc-3oc3cc(O)ccc23)c(C(=O)O)c1`, which Ka [1] is on record?
A: The Ka was 3.8 ×10⁹ /M.

Q: What about the Activity [2] of the same molecule?
A: The Activity was “Active”.

Q: What about the Activity [3] of the same molecule?
A: The Activity was “Active”.

Q: What about the Activity [4] of the same molecule?
A: The Activity was “Active”.

Q: And the fold change (FC) [5]?
A: The fold change (FC) was 14.

Q: What about the Drug uptake [6] of the same molecule?
A: Its Drug uptake is 0.5 µM.

Q: And the Drug uptake [7]?
A: The Drug uptake was 1.6 µM.

Q: And the Activity [8]?
A: Its Activity is greater than 95%.

Q: And the Activity [9]?
A: The Activity was greater than 95%.

Q: What about the Drug uptake [10] of the same molecule?
A: The Drug uptake was 0.09 µM.

Q: And the Drug uptake [11]?
A: Its Drug uptake is 0.2 µM.

Q: What about the Drug uptake [12] of the same molecule?
A: Its Drug uptake is 0.02 µM.

Q: And the Drug uptake [13]?
A: The Drug uptake was 0.09 µM.

Q: And the Drug uptake [14]?
A: Its Drug uptake is 0.34 µM.

Q: And the Drug uptake [15]?
A: The Drug uptake was 0.84 µM.
